Published values from different studies.
Target: Vascular endothelial growth factor receptor 3 (FLT4, Homo sapiens, UniProt P35916)

SMILES	read-out	action	technique	tested at	quantity	value
COc1ncccc1-c1cnn2ccc(N3CCN(C(=O)OC(C)C)CC3)nc12	binding	–	competition with immobilised ligand	1 µM	remaining binding	99%
COc1cc(Nc2ncc(F)c(Nc3ccc4c(n3)NC(=O)C(C)(C)O4)n2)cc(OC)c1OC	binding	–	–	10 µM	inhibition	100%
O=c1[nH]c2ccccc2n1C1CCN(Cc2ccc(-c3[nH]c4cc5ncnc5cc4nc3-c3ccccc3)cc2)CC1	cell-free assay	–	–	0.5 µM	remaining signal	98.7%
Cc1nn(C)cc1-c1nc2c(N3CCN(Cc4ccc(Cl)cc4)CC3)c(Cl)cnc2[nH]1	binding	–	competition with immobilised ligand	1 µM	remaining binding	0%
COCc1c(-c2cc3cc(C)cc(OC)c3s2)c2c(N)ncnn2c1CN1CCNC(=O)C1	cell-free assay	–	competition with immobilised ligand	1 µM	inhibition	93.8%
Nc1ncc(-c2nc(N3CCOCC3)nc(N3CCOCC3)n2)c(C(F)F)n1	cell-free assay	–	competition with immobilised ligand	10 µM	remaining binding	77%
Cn1cncc1[C@@](O)(COc1ccc(C#N)cc1-c1ccc(OC(F)(F)F)cc1)c1ccc(C#N)cc1	cell-free assay	–	competition with immobilised ligand	1 µM	remaining binding	90%
Cn1cc(-c2cc(F)cc(N3CCn4c(cc5c4CCCC5)C3=O)c2CO)cc(Nc2ccc(N3CCN(C4COC4)CC3)cn2)c1=O	enzyme activity	inhibitor	–	0.1 µM	inhibition	12%
CC(C)(C)c1cc(C=C(C#N)C#N)cc(Br)c1O	enzyme activity	inhibitor	–	0.5 µM	remaining activity	102%
Cn1cc(-c2cccc(N3CCc4c(sc5c4CC(C)(C)C5)C3=O)c2CO)cc(Nc2ccncn2)c1=O	enzyme activity	inhibitor	–	1 µM	inhibition	13%
N#CC1(c2ccccn2)CCN(Cc2cc(C(=O)O)c(=O)n3ccccc23)CC1	cell-free assay	–	competition with immobilised ligand	1 µM	remaining binding	100%
